Each structure is given as a SMILES string. Values after ≈ are worked out from the molar mass of the structure shown. Where only a bound is given, the exact number is not on record here.

Test [1] deals with 143B. Nature of the test: In vitro cell cytotoxicity against 143B-LTK cell lines expressed in HSV-1 TK. It counts as functional. Conditions: Homo sapiens. Summed up: (§1)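 MTT assay. KBALB, KBALB-STK, 143B and 143B-LTK cells were grown in DMEM with 10% FBS; EMT-6 cells in Waymouth medium with 12.5% FBS. Cells were seeded at 8 × 10² per well and grown 24 h. Compound in DMEM was added for 3 days at 37 °C in 5% CO2, followed by MTT for 4 h, DMSO solubilisation and blank-corrected A540. CC50 is the concentration cutting A540 to 50% of control, mean of n = 6.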

Test [2] concerns Mammalian orthoreovirus 1. In words: Antiviral activity against reovirus-1. It counts as functional, organism-based.
In test [3] the test system is Sindbis virus. Nature of the test: Antiviral activity against sindbus virus. It is filed as functional, organism-based.
The species named for test [4] is Rattus norvegicus. Nature of the test: Compound was tested for in vitro nitric oxide release in the presence of rat serum at 1 h. It counts as functional. Summed up: (§2)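 Compound (1 × 10⁻² M stock) was mixed 1:9 with filtered rat serum. It was incubated at 37 °C for 1 or 16 h with 0.2 U/mL Aspergillus nitrate reductase, 50 mM HEPES, 5 μM FAD and 0.1 mM NADPH. Leftover NADPH was removed with lactate dehydrogenase plus pyruvate over 10 min. Griess reagent was added and A540 read after 10 min at 25 °C. % NO release came from a nitrite standard curve, n = 3.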

Test [5] in a line: Compound was tested for in vitro nitric oxide release in the presence of 18 mM L-cysteine at 16 h. It counts as functional. Summed up:
(§3)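 Compound (2 mM stock in 0.1 M phosphate buffer pH 7.4) was mixed 1:1 with freshly made 36 mM L-cysteine in the same buffer and incubated at 37 °C for 1 or 16 h without air. The mixture was exposed to air for 10 min, then Griess reagent was added. A540 was read after 10 min. Nitrite was calculated from a 0–60 μM sodium nitrite standard curve, n = 3.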

The species entered for test [6] is Rattus norvegicus. In words: Compound was tested for in vitro nitric oxide release in the presence of rat serum at 16 h. It is filed as functional. Summed up:
as §2

The subject of test [7] is KBALB-STK. In words: In vitro cell cytotoxicity against KBALB-STK cell lines expressed in HSV-1 TK. It counts as functional. As to conditions: Mus musculus. Summed up: as §1
Test [8] has as its system 143B. Nature of the test: In vitro cell cytotoxicity against 143-B cell lines (Human osteosarcoma cell line). It is filed as functional. The procedure, abridged: as §1
Test [9] relates to KBALB cell line. Nature of the test: In vitro cell cytotoxicity against KBALB cell line (transformed fibroblast sarcoma cell line). It counts as functional. Conditions: Mus musculus. The procedure, abridged:
as §1

The test system of test [10] is Human respirovirus 3. In words: Antiviral activity against parainfluenza-3 virus. It counts as functional, organism-based.
Test [11] can be described thus: Compound was tested for in vitro nitric oxide release in the presence of 18 mM L-cysteine at 1 h. It is filed as functional. Summed up:
as §3

Test [12] can be described thus: (§4) In vitro cell cytotoxicity against EMT-6 cell lines. As to conditions: Mus musculus, EMT6. It is filed as functional. The procedure, abridged:
as §1

Test [13] has as its system Coxsackievirus B4. In words: Antiviral activity against coxsackie B4 virus. As to conditions: Enterovirus B. It counts as functional, organism-based.
Test [14] has as its system Punta Toro virus. Nature of the test: (§5) Antiviral activity against Punta toro virus in vero cell cultures. It is filed as functional, organism-based.
Test [15] relates to Respiratory syncytial virus. Nature of the test: Antiviral activity against respiratory syncytial virus in Hela cell cultures. Conditions: human respiratory syncytial virus. It is filed as functional, organism-based.
The subject of test [16] is Human alphaherpesvirus 1. Nature of the test: (§6) Inhibitory activity against herpes simplex virus […]. It is filed as functional, organism-based.
The test system of test [17] is Human alphaherpesvirus 2. Described as §6. It is filed as functional, organism-based.
In test [18] the test system is Vaccinia virus. In words: Inhibitory activity against vaccinia virus. It is filed as functional, organism-based. Conditions: Orthopoxvirus vaccinia.
In test [19] the test system is Monkey. The description is as §5. It counts as functional, organism-based, Chlorocebus sabaeus. As to conditions: Cercopithecidae.
Test [20] concerns EMT6. The test is described as §4. It counts as functional. As to conditions: Mus musculus. The procedure, abridged:
as §1

The subject of test [21] is Human alphaherpesvirus 2. In words: Inhibitory activity against HSV-2. It is filed as functional, organism-based.
The subject of test [22] is Human alphaherpesvirus 1. In words: Inhibitory activity against HSV-1. It is filed as functional, organism-based.
Test [23] is described as follows: Compound was tested for in vitro nitric oxide release in the presence of 18 mM L-cysteine at 16h. It is filed as functional. Summed up:
as §3

Regarding `O=c1[nH]c(=O)n([C@H]2C[C@H](O[N+](=O)[O-])[C@@H](CO)O2)cc1F`, the CC50 in test [1] is 74 µM; in [7], 3.5 µM; in [8] it was 2.4 µM; in [9], 8 µM; in test [12], 6.2 µM. Moreover, the IC50 in test [2], in [3], in [10], in test [13], in [14] and in test [15] was > 80 µg/mL in each case. The NO release in test [4] was found to be 4%; in test [5], 3.8%; in test [6], 6.6%; in [11] it was 0%.
As for `Nc1ccn([C@H]2C[C@H](O[N+](=O)[O-])[C@@H](CO)O2)c(=O)n1`, half-maximal cytotoxicity in test [1] (CC50) was put at 200 µM. Also, the NO release in [4] stood at 18.8%; in test [5], 17.1%; in test [6] it was 20.2%; in [11] it was 1.5%.
For the compound `O=c1[nH]c(=O)n([C@H]2C[C@H](O[N+](=O)[O-])[C@@H](CO)O2)cc1I`, the CC50 in [1] stood at 410 µM; in test [7], 260 µM; in [8] it was 580 µM; in test [9], 240 µM; in test [20], 23 µM. The half-inhibitory concentration (IC50) in [2] is > 80 µg/mL; in [3] it was > 80 µg/mL; in test [16], 48 µg/mL (≈ 120 µM); in test [17] it was 48 µg/mL (≈ 120 µM); in test [18], 48 µg/mL (≈ 120 µM); in test [19], > 80 µg/mL. The IC50 in [10], in [13] and in test [15] was > 80 µg/mL each time. For the same compound, the NO release amounted to 12.3% in [4], 37.6% in test [5], 13.2% in test [6] and 3.9% in test [11].
For `O=c1[nH]c(=O)n([C@H]2C[C@H](O)[C@@H](CO)O2)cc1I` [IDOXURIDINE], the CC50 in [1] is 7400 µM; in test [7], 10 µM; in test [8], 7000 µM; in test [9] it was 97 µM; in [12], 380 µM.
As for `O=c1[nH]c(=O)n([C@H]2C[C@H](O)[C@@H](CO)O2)cc1/C=C/I`, the IC50 in test [21] stood at 80 µg/mL (≈ 210 µM); in [18], 2.3 µg/mL (≈ 6.05 µM); in test [22] it was 0.0051 µg/mL (≈ 0.0134 µM).
For `Cc1cn([C@H]2C[C@H](O)[C@@H](CO[N+](=O)[O-])O2)c(=O)[nH]c1=O`, the NO release came out at 3.6% in [4], 4.8% in test [6], 59.8% in [23] and 5% in [11]. In [7], the CC50 came to 300 µM.
Regarding `O=[N+]([O-])O[C@H]1CO[C@H]2[C@@H]1OC[C@H]2O[N+](=O)[O-]` [ISOSORBIDE DINITRATE], the CC50 is 700 µM in [1], 650 µM in test [7], 600 µM in test [8] and 970 µM in test [9]. Besides, the NO release in test [4] came to 1.9%; in test [5], 24%; in [6] it was 2.6%; in [11], 3.5%.
Regarding `O=c1[nH]c(=O)n([C@H]2C[C@H](O)[C@@H](CO)O2)cc1F` [FLOXURIDINE], the values for the cytotoxic concentration (CC50) in test [1] and in test [8] were 100 µM and 90 µM, respectively.
Consider `Cc1cn([C@H]2C[C@H](O[N+](=O)[O-])[C@@H](CO)O2)c(=O)[nH]c1=O`, for which the IC50 in [2], in test [3], in [10], in test [13], in test [14] and in test [15] was > 80 µg/mL each time. Moreover, the NO release in test [4] stood at 7.4%; in test [5] it was 53.6%; in [6] it was 7.4%; in [11], 4.9%. The figures for the 50% cytotoxic concentration (CC50) in test [7] and in test [9] were 7000 µM and 1000 µM, respectively.
In [1], `Cc1cn([C@H]2C[C@H](O[N+](=O)[O-])[C@@H](CO)O2)c(=O)nc1N` gave a CC50 of 1000 µM. The NO release stood at 47.1% in [4], 50.3% in test [5], 59.5% in test [6] and 3.8% in [11].
`O=c1[nH]c(=O)n([C@H]2C[C@H](O)[C@@H](CO[N+](=O)[O-])O2)cc1I`: the CC50 in [1] is 21 µM; in test [7] it was 250 µM; in test [8], 340 µM; in [9], 340 µM. Moreover, the NO release in test [4] stood at 3.9%; in test [5], 36.4%; in test [6], 4.7%; in test [11] it was 3.7%.
In the case of `O=c1ccn([C@H]2C[C@H](O)[C@@H](CO[N+](=O)[O-])O2)c(=O)[nH]1`, the NO release came out at 2.9% in [4], 59.9% in test [5], 4.4% in test [6] and 5.4% in test [11]. Half-maximal cytotoxicity in test [9] (CC50) was put at 1000 µM.
On to `Cc1cn([C@H]2C[C@H](O)[C@@H](CO)O2)c(=O)[nH]c1=O` [DOXRIBTIMINE], for which the CC50 in [7] was 100 µM; in [9], 95 µM; in test [12] it was 130 µM.
On to `O=c1ccn([C@H]2C[C@H](O[N+](=O)[O-])[C@@H](CO)O2)c(=O)[nH]1`, for which, in test [1], it took 850 µM to reach half-maximal cytotoxicity (CC50). Further, the concentration for half-maximal inhibition (IC50) in test [2], in test [3], in [19], in test [10], in test [13] and in test [15] was > 80 µg/mL each time. Moreover, the NO release in [4] turned out to be 7.7%; in test [6], 9%; in [11] it was 4.9%.
Consider `Nc1nc(=O)n([C@H]2C[C@H](O[N+](=O)[O-])[C@@H](CO)O2)cc1I`, for which the CC50 in [1] came to 200 µM; in [7], 250 µM; in test [8] it was 200 µM; in test [9] it was 1000 µM; in [20], 340 µM. In addition, the NO release in [4] was 12.5%; in test [5], 47.2%; in [6], 17.6%; in test [11] it was 4%.

These data come from ChEMBL document CHEMBL1136729, “Synthesis of 3'- and 5'-nitrooxy pyrimidine nucleoside nitrate esters: "nitric oxide donor" agents for evaluation as anticancer and antiviral agents” (J Med Chem, 2003).
